Converted amounts (≈) assume the structure as drawn. The source made the active and inactive calls. The rule behind the calls is not given here. Starred links: 1 amine or outer side, 2 acyl side, 3 side chain; linkers in the order of their positions; H or OH if unused. Positions of bridges follow the written chain, without caps; N, C: chain ends. Non-standard residues stand in square brackets, D forms with d. Residues, ends and D or L forms follow the SMILES beside them. *: point of attachment. pTerphenylCO(4''-OnC5H11) = CCCCCOc1ccc(-c2ccc(-c3ccc(C(=O)*)cc3)cc2)cc1; Orn(4R-OH,5R-OH) = O=C([C@H](C[C@@H](O)[C@@H](O)N[*:3])N[*:1])[*:2]; hTyr(3S-OH,4S-OH) = N[C@H](C(=O)O)[C@H](O)[C@@H](O)c1ccc(O)cc1; Pro(3S-OH,4S-Me) = C[C@H]1CN[C@H](C(=O)O)[C@H]1O; Hyp = O=C(O)[C@@H]1C[C@@H](O)CN1
Legend:
Nakaseomyces glabratus [1] = assay: Antifungal activity against Candida glabrata 5376 infected in neutropenic ICR/Swiss mouse candidiasis model assessed as dose required for 1-log10 reduction in […] per kidney administered intraperitoneally every 24 hrs up to 4 days measured per 96 hrs; type: functional
Method in brief: (§1)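 Neutropenic ICR/Swiss mice infected i.v. with the strain; therapy began 2 h later. Total doses of 1.25–320 mg/kg/96 h were given i.p. as 1, 2, 4 or 6 doses (q96h, q48h, q24h, q16h), three mice per regimen. Kidney CFU were counted after 4 days. Effect is the change from untreated controls at the end of therapy.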

Nakaseomyces glabratus [2] = assay: Antifungal activity against Candida glabrata 5376 infected in neutropenic ICR/Swiss mouse candidiasis model assessed as […] burden per kidney administered intraperitoneally every 48 hrs up to 4 days measured per 96 hrs; type: functional; details: Nakaseomyces glabratus, 5376, Kidney, ip; method in brief: as §1
Candida albicans [3] = assay: Antifungal activity against Candida albicans K-1 infected in neutropenic ICR/Swiss mouse candidiasis model assessed as dose required to maintain […] of 3.81 +/- 0.33 log10CFU per kidney administered intraperitoneally every 24 hrs up to 4 days measured per 24 hrs; type: functional
Method in brief: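 Neutropenic mice (cyclophosphamide sc 150 mg/kg day −4, 100 mg/kg day −1 and day +2) infected iv via tail vein, 2 h before therapy. Drug given ip in 0.2 ml, diluted from DMSO stock in 0.9% NaCl, q24h for 4 days over five dose levels (0.078–20 mg/kg/24 h), 3 mice per regimen. Kidney CFU on SDA. Static dose taken from a sigmoid Emax (Hill) fit.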

Candida albicans [4] = assay: Antifungal activity against Candida albicans 98-17 infected in neutropenic ICR/Swiss mouse candidiasis model assessed as dose required to maintain […] of 3.81 +/- 0.33 log10CFU per kidney administered intraperitoneally every 24 hrs up to 4 days measured per 24 hrs; type: functional
Method in brief: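 Neutropenic mice (cyclophosphamide sc on days −4, −1 and +2) were infected iv 2 h before therapy. Five total doses from 0.078 to 20 mg/kg/24 h were given ip q24h for 4 days, three mice per regimen. Kidney CFU were measured at the end of therapy. Static and 1-log-kill doses were derived from a Hill sigmoid dose-effect fit.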

Candida albicans [5] = assay: Antifungal activity against Candida albicans K-1 infected in neutropenic ICR/Swiss mouse candidiasis model assessed as reduction of […] in kidney at 20 mg/kg, ip administered 2 hrs postinfection as single dose measured within 1 to 4 hrs post dosing by time-kill assay; type: functional, organism-based; design: dose 20 mg/kg
Method in brief: (§2)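 Single ip dose (20, 5 or 1.25 mg/kg) given 2 h after iv infection of neutropenic mice with K-1. Three treated and three control mice were sampled at intervals over 96 h for kidney CFU. PAFE is the time for treated burden to rise 1 log10 after serum levels fall below MIC, minus the same time in controls. Free drug was taken as 1%.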

Candida albicans [6] = assay: Antifungal activity against Candida albicans K-1 infected in neutropenic ICR/Swiss mouse candidiasis model assessed as reduction of […] in kidney at 5 mg/kg, ip administered 2 hrs postinfection as single dose measured within 1 to 4 hrs post dosing by time-kill assay; type: functional, organism-based; design: dose 5 mg/kg; method in brief: as §2
Serum = assay: Fraction unbound in Candida albicans K-1 infected neutropenic ICR/Swiss mouse serum at 1.25 mg/kg, ip administered 2 hrs postinfection as single dose; type: ADME, organism-based; design: dose 1.25 mg/kg, route intraperitoneal; details: in vivo
Candida albicans [7] = assay: Antifungal activity against Candida albicans K-1 infected in neutropenic ICR/Swiss mouse candidiasis model assessed as dose required for 1-log10 reduction in […] per kidney administered intraperitoneally every 16 hrs up to 4 days measured per 96 hrs; type: functional
Method in brief: (§3)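 Neutropenic mice were infected iv with C. albicans K-1 2 h before therapy. Total doses of 1.25, 5, 20, 80 and 320 mg/kg/96 h were split into 1, 2, 4 or 6 ip doses (q96h, q48h, q24h, q16h), three mice per regimen. Effect is the log10 CFU/kidney relative to untreated controls at 96 h. Static and 1-log doses were taken from a Hill model fit.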

Candida albicans [8] = assay: Antifungal activity against Candida albicans K-1 infected in neutropenic ICR/Swiss mouse candidiasis model assessed as dose required for 1-log10 reduction in […] per kidney administered intraperitoneally once every 96 hrs measured per 96 hrs; type: functional; method in brief: as §3
Nakaseomyces glabratus [9] = assay: Antifungal activity against Candida glabrata 5376 infected in neutropenic ICR/Swiss mouse candidiasis model assessed as […] burden per kidney administered intraperitoneally every 24 hrs up to 4 days measured per 96 hrs; type: functional; details: Nakaseomyces glabratus, 5376, Kidney, ip; method in brief: as §1
Nakaseomyces glabratus [10] = assay: Antifungal activity against Candida glabrata 35315 assessed as complete growth inhibition after 24 hrs by CLSI end point method; type: functional; details: Nakaseomyces glabratus, 35315, 24 h
Method in brief: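 Two end points were read against the drug-free control well: partial growth inhibition (the CLSI end point) and complete inhibition. Run in duplicate on four separate occasions; the value is the mean. Drug stock was made in DMSO and diluted in 0.9% NaCl.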

Candida albicans [11] = assay: Antifungal activity against Candida albicans 98-210 infected in neutropenic ICR/Swiss mouse candidiasis model assessed as fungal count per kidney administered 2 hrs postinfection measured up to 48 hrs; type: functional
Method in brief: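 Untreated neutropenic mice infected via the tail vein (inoculum about 6.1 log10 CFU/ml, 0.1 ml). Growth is the rise in kidney CFU over 48 h. Kidneys were homogenised, serially diluted 1:10 and plated on SDA for 24 h at 35°C. Mean of three mice.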

Candida tropicalis = assay: Antifungal activity against Candida tropicalis 98-234 infected in neutropenic ICR/Swiss mouse candidiasis model assessed as fungal count per kidney administered 2 hrs postinfection measured up to 48 hrs; type: functional
Method in brief: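 Untreated neutropenic ICR/Swiss female mice infected iv via lateral tail vein (0.1 ml, 6.1 ± 0.51 log10 CFU/ml); kidneys homogenised, serially diluted 1:10 and plated on SDA, counted after 24 h at 35°C; growth in kidneys over 48 h, mean CFU per kidney of three mice, detection limit 100 CFU/ml.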

Nakaseomyces glabratus [12] = assay: Antifungal activity against Candida glabrata 37661 infected in neutropenic ICR/Swiss mouse candidiasis model assessed as fungal count per kidney administered 2 hrs postinfection measured up to 48 hrs; type: functional
Method in brief: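 Female ICR/Swiss mice (23–27 g) made neutropenic with cyclophosphamide s.c. (150 mg/kg day −4, 100 mg/kg day −1, 100 mg/kg day +2). Infected by tail vein with 0.1 ml inoculum (~6.1 log10 CFU/ml). Kidneys of untreated mice were homogenised and plated on SDA for 24 h at 35°C. Growth over 48 h is given as log10 CFU/kidney.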

[13] = AUC (0 to infinity) in serum of neutropenic ICR/Swiss mouse candidiasis model at 20 mg/kg, ip by reverse-phase high-pressure liquid chromatography; type: ADME, organism-based; design: time infinity, dose 20 mg/kg, route intraperitoneal
Method in brief: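 Single ip dose in 0.2 ml to infected neutropenic mice. Serum from groups of three isoflurane-anaesthetised mice at 1, 4, 8, 12, 24 and 48 h, stored −80°C. Drug measured by reverse-phase HPLC with fluorescence detection against loratadine internal standard (calibration 10–50,000 ng/ml). Noncompartmental analysis; AUC by trapezoidal rule.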

[14] = Elimination half life in serum of neutropenic ICR/Swiss mouse candidiasis model at 5 mg/kg, ip by reverse-phase high-pressure liquid chromatography; type: ADME, organism-based; design: dose 5 mg/kg, route intraperitoneal; details: read-out: beta t1/2 (converted)
Method in brief: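 Infected neutropenic ICR/Swiss mice given single ip doses (5, 20 or 80 mg/kg; 0.2 ml); serum from three isoflurane-anaesthetised mice at 1, 4, 8, 12, 24 and 48 h, stored at −80°C, assayed by reverse-phase HPLC with fluorescence detection, loratadine internal standard, linear 10–50,000 ng/ml. Noncompartmental analysis; half-life by nonlinear least squares.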

CCCCCOc1ccc(-c2ccc(-c3ccc(C(=O)N[C@H]4C[C@@H](O)[C@@H](O)NC(=O)[C@@H]5[C@@H](O)[C@@H](C)CN5C(=O)[C@H]([C@@H](C)O)NC(=O)[C@H]([C@H](O)[C@@H](O)c5ccc(O)cc5)NC(=O)[C@@H]5C[C@@H](O)CN5C(=O)[C@H]([C@@H](C)O)NC4=O)cc3)cc2)cc1 [ANIDULAFUNGIN] ({pTerphenylCO(4''-OnC5H11)}-[Orn(4R-OH,5R-OH)]T[Hyp][hTyr(3S-OH,4S-OH)]T[Pro(3S-OH,4S-Me)]; lactam 1-C)
Activity (Nakaseomyces glabratus [1]): 30.8 mg/kg
ED50 (Nakaseomyces glabratus [2]): 13.4 mg/kg
Activity (Candida albicans [3]): 1.25 mg/kg
Activity (Candida albicans [4]): 1.15 mg/kg
Activity (Candida albicans [5]): Active
Activity (Candida albicans [6]): Active
Fu (Serum): 1%
Activity (Candida albicans [7]): 38.3 mg/kg
Activity (Candida albicans [8]): 4.97 mg/kg
ED50 (Nakaseomyces glabratus [9]): 15.9 mg/kg
MIC (Nakaseomyces glabratus [10]): 1 µg/mL (≈ 0.877 µM)
log10cfu (Candida albicans [11]): 3.5
log10cfu (Candida tropicalis): 3.84
log10cfu (Nakaseomyces glabratus [12]): 0.96
AUC(0-inf) [13]: 382 µg·h/mL
half-life [14]: 14.8 h
